Screening results as filed in PubChem.
INS-1E rescue = INS-1E beta cell protection from cytokine death. INS-1E cytokine-induced death, ATP luminescence, 48 h; normalised: neutral wells 0, positive control 100. protection from cytokine-induced ATP loss, % at 10 µM. hit rate 0.1% among 20,000. AID 488910;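 active = mean replicate protection from cytokine-induced ATP loss at least 50% and at least 75% of replicates each reaching 50%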
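assay system = INS-1E rat insulinoma cells | amount = 8000 cells per well | medium = phenol-red-free RPMI with 5% fetal bovine serum | doses = one compound concentration, pin transfer | timing = 48 h cytokine plus compound treatment, 10 min reagent incubation | also added = IL-1β, TNF-α and IFN-γ cytokine mix | signal = CellTiter-Glo luminescence measuring cellular ATP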
A1 apoptosis 2 = blocks A1, raising caspase activity; 24,000 tested, under 10 active; AID 2465; caspase activation, % (concentration not given with the values); MEF A1-2A-BIM cells, caspase-Glo luminescence, 3 h; percent of clofoctol response, DMSO zero; in the data active = caspase activation above about 5.9%
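Evaluation: Caspase-3/7 activity from luminescence increase | Assay system: A1-2A-BIM mouse embryonic fibroblasts | Quantity: 2500 MEF cells/well | Medium: RPMI-1640 plus 10% FBS | Detection: Caspase-Glo 3/7 luminescence, 1 h at room temperature | Dosing: 50 nL compound per well, pinned | Timing: Cells settled overnight, compound exposure 3 h at 37 °C, 5% CO2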
T cruzi intra = inhibitors of intracellular Trypanosoma cruzi | intracellular Trypanosoma cruzi in host cells, plate reader | activity score (inhibition), % at 5.01 µM | hit rate 4.9% among 22,000 | AID 651903; in the data active = activity score above about 55%;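 note: parasites and compound incubated about four days before reading; 0% = median of neutral control wells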
* marks the source's active call; other numbers are inactive results; nt = no result shown. Many of the other results were omitted from the sample, so hits are more common in it than they were.

SMILES | INS-1E rescue | A1 apoptosis 2 | T cruzi intra
CN(CCO)c1ccc(/C=N/NC(=O)c2ccccn2)cc1 | -12.3 | -12.3 | 31.0
C[C@@H]1CN([C@@H](C)CO)C(=O)c2cccc(NC(=O)c3ccncc3)c2O[C@H]1CN(C)Cc1ccc(C(F)(F)F)cc1 | 4.1 | -0.3 | 77.3*
Cc1ccc(S(=O)(=O)Nc2ccc3c(c2)CC(=O)N([C@H](C)CO)C[C@H](C)[C@H](CN(C)S(=O)(=O)c2ccc(Cl)cc2)O3)cc1 | -4.4 | nt | 12.4
COc1ccc(NC(=O)Nc2ccc3c(c2)CC(=O)N([C@H](C)CO)C[C@H](C)[C@H](CN(C)Cc2ccc(Oc4ccccc4)cc2)O3)cc1 | -37.1 | 0.0 | 32.1
CC1(C)[C@H]2CC=C(/C=N\NC(=O)c3ccccn3)[C@@H]1C2 | -6.1 | -0.7 | -1.3
C[C@H]1CN([C@@H](C)CO)C(=O)c2cccc(NS(=O)(=O)c3ccc(F)cc3)c2O[C@@H]1CN(C)Cc1ccc(-c2ccccc2)cc1 | -7.4 | 0.2 | 18.5
C[C@@H]1CN([C@@H](C)CO)C(=O)Cc2cc(NC(=O)Nc3ccc4c(c3)OCO4)ccc2O[C@@H]1CN(C)Cc1ccc(C(=O)Nc2ccccc2N)cc1 | -14.9 | -0.1 | 66.5*
C[C@@H]1CN([C@H](C)CO)C(=O)c2cccc(NC(=O)c3cnccn3)c2O[C@H]1CN(C)Cc1ccc(C(F)(F)F)cc1 | -3.6 | -0.2 | -2.8
COc1ccc(S(=O)(=O)N(C)C[C@H]2Oc3ccc(NS(=O)(=O)c4ccc(Cl)cc4)cc3CC(=O)N([C@H](C)CO)C[C@@H]2C)cc1 | nt | -0.4 | nt
C[C@@H]1CN([C@@H](C)CO)C(=O)c2cc(NS(=O)(=O)c3cccs3)ccc2O[C@@H]1CN(C)Cc1ccc(C(=O)Nc2ccccc2N)cc1 | 38.5 | nt | 48.2
COc1ccc(CN(C)C[C@H]2OCCCC[C@H](C)Oc3ccc(NC(=O)Nc4ccc(C(F)(F)F)cc4)cc3C(=O)N([C@H](C)CO)C[C@@H]2C)cc1 | nt | 1.0 | nt
COc1ccc(/C=N/NC(=O)c2ccccn2)c(O)c1 | -118.8 | -12.6 | 34.7
O=C(CCCCCC(=O)Nc1ccccc1O)N/N=C/c1ccc(O)cc1 | 5.9 | 0.6 | -2.8
C[C@H](CO)N1C[C@H](C)[C@@H](CN(C)Cc2ccc(Oc3ccccc3)cc2)Oc2c(NC(=O)CCCCCC(=O)Nc3ccccc3N)cccc2C1=O | nt | 0.1 | nt
C[C@@H]1CN([C@@H](C)CO)C(=O)c2cc(NC(=O)Nc3ccc(C(F)(F)F)cc3)ccc2O[C@H]1CN(C)CC1CCCCC1 | -21.6 | 0.9 | 40.1
O=C(NO)c1ccc(C(=O)N/N=C/c2ccccc2Br)cc1 | -6.3 | -1.6 | 13.8
O=C(NO)c1ccc(C(=O)N/N=C/c2ccc[nH]2)cc1 | -3.9 | nt | -2.8
C[C@@H]1CN([C@H](C)CO)C(=O)c2cccc(NS(=O)(=O)c3ccc(Cl)cc3)c2O[C@H]1CN(C)Cc1ccc(C(=O)Nc2ccccc2N)cc1 | 2.3 | 0.1 | 65.0*
C[C@H](CO)N1C[C@H](C)[C@H](CN(C)CC2CCCCC2)Oc2ccc(NC(=O)Nc3ccc(C(F)(F)F)cc3)cc2C1=O | -45.5 | -0.6 | 61.9*
O=C(NO)c1cccc(C(=O)N/N=C/c2cc(Br)cs2)c1 | 9.7 | nt | -25.3
C[C@H](CO)N1C[C@H](C)[C@@H](CN(C)Cc2ccc(C(F)(F)F)cc2)Oc2c(NS(=O)(=O)c3ccccc3)cccc2C1=O | 2.1 | nt | 66.1*
CCO[C@@H]1OC(C(=O)N2CCN(C)CC2)=C[C@H](c2ccccc2)[C@H]1CCCO | nt | -0.3 | nt
C[C@H]1CN([C@@H](C)CO)C(=O)c2cccc(NS(C)(=O)=O)c2O[C@H]1CN(C)Cc1ccccc1 | -5.8 | 1.2 | -7.7
Cc1ccc(S(=O)(=O)N(C)C[C@@H]2Oc3c(NC(=O)c4ccc(-c5nccs5)cc4)cccc3C(=O)N([C@H](C)CO)C[C@@H]2C)cc1 | 2.7 | -0.2 | 71.1*
CN1C(=O)N[C@@H]2c3ccccc3O[C@@]1(C)[C@@H]2CO[Si](C)(C)C(C)(C)C | nt | -1.2 | nt
SMILES | INS-1E rescue | A1 apoptosis 2 | T cruzi intra
COc1ccc(S(=O)(=O)Nc2ccc3c(c2)C(=O)N([C@H](C)CO)C[C@H](C)[C@@H](CN(C)Cc2ccc(Cl)c(Cl)c2)OCCCC[C@@H](C)O3)cc1 | -69.4 | -1.0 | 73.0*
Cc1noc(C)c1S(=O)(=O)Nc1ccc2c(c1)C(=O)N([C@H](C)CO)C[C@@H](C)[C@@H](CN(C)C(=O)c1ccccc1)OCCCC[C@H](C)O2 | nt | 0.5 | nt
C[C@@H]1CN([C@H](C)CO)C(=O)Cc2cc(NS(=O)(=O)c3ccc(Cl)cc3)ccc2O[C@@H]1CN(C)S(=O)(=O)c1ccc(F)cc1 | 3.0 | nt | 66.9*
O=C(N/N=C/c1c(O)cc(O)cc1O)c1ccccn1 | -7.8 | -8.0 | 6.5
CC(C)NC(=O)Nc1ccc2c(c1)C(=O)N([C@@H](C)CO)C[C@H](C)[C@@H](CN(C)Cc1ccc(C(=O)Nc3ccccc3N)cc1)O2 | -15.4 | nt | 58.2*
Cc1ccc(S(=O)(=O)Nc2ccc3c(c2)CC(=O)N([C@H](C)CO)C[C@H](C)[C@@H](CN(C)S(=O)(=O)c2ccc(Cl)cc2)O3)cc1 | nt | -0.3 | nt
C[C@H]1CN([C@@H](C)CO)C(=O)Cc2cc(NC(=O)Nc3ccc(C(F)(F)F)cc3)ccc2O[C@@H]1CN(C)CC1CCCCC1 | -41.6 | 0.4 | 63.2*
Cc1ccc(S(=O)(=O)N(C)C[C@@H]2OCCCC[C@@H](C)Oc3ccc(NC(=O)Nc4ccc(C(F)(F)F)cc4)cc3C(=O)N([C@H](C)CO)C[C@@H]2C)cc1 | -22.9 | nt | 70.0*
CO[C@H]1O[C@H](CO)[C@@H](OC(=O)Nc2ccc3c(c2)OCO3)[C@H](OC(=O)Nc2ccccc2)[C@@H]1OC(=O)Nc1ccccc1 | nt | -1.7 | nt
C[C@H](CO)N1C[C@H](C)[C@H](CN(C)Cc2ccc(C(=O)Nc3ccccc3N)cc2)Oc2c(NC(=O)C3CC3)cccc2C1=O | -9.3 | nt | 36.9
O=C(N/N=C/c1ccc(I)cc1)c1ccccc1O | -8.4 | -7.9 | -20.5
C[C@@H]1CN([C@@H](C)CO)C(=O)c2cc(NC(=O)CCC(F)(F)F)ccc2O[C@@H](C)CCCCO[C@H]1CN(C)Cc1ccc(Cl)c(Cl)c1 | nt | 0.5 | nt
C[C@@H]1CN([C@@H](C)CO)C(=O)c2cccc(NC(=O)Nc3ccc(C(F)(F)F)cc3)c2O[C@@H]1CN(C)CC1CCCCC1 | -64.0 | -1.0 | 78.1*
CC(C)=CCC[C@@H](C)C/C=N/NC(=O)c1ccc(C(=O)NO)cc1 | -11.6 | 0.5 | 2.6
COc1ccc(S(=O)(=O)N(C)C[C@H]2Oc3ccc(NS(=O)(=O)c4ccc(Cl)cc4)cc3CC(=O)N([C@H](C)CO)C[C@H]2C)cc1 | -8.0 | nt | 67.3*
C[C@@H]1CN([C@H](C)CO)C(=O)Cc2cc(NC(=O)Nc3ccc(C(F)(F)F)cc3)ccc2O[C@H]1CN(C)CC1CC1 | -11.1 | -0.3 | 7.8
COc1cc2c(cc1OC)CN(C(=O)[C@H]1[C@@H]3C(=O)O[C@@H](c4ccccc4)[C@@H](c4ccccc4)N3[C@@H](c3ccccc3OCCO)[C@]13C(=O)Nc1ccccc13)CC2 | nt | -0.7 | nt
C[C@@H]1CN([C@@H](C)CO)C(=O)c2cccc(NC(=O)Nc3ccccc3)c2O[C@H]1CN(C)Cc1ccc(C(=O)Nc2ccccc2N)cc1 | 8.3 | 0.3 | 49.0
C[C@H]1CN([C@@H](C)CO)C(=O)Cc2cc(NC(=O)Cc3ccccc3)ccc2O[C@H]1CN(C)Cc1ccc(C(F)(F)F)cc1 | 13.3 | -1.1 | 68.7*
